Measured values as given in ChEMBL document CHEMBL1128374, “Preparation and in vitro activities of ethers of [D-serine]8-cyclosporin” (J Med Chem, 1995).
In brackets after ≈: the same amount, converted by molar mass.

Legend:
Assay type in all cases: functional
[1] = species: Mus musculus; experiment: In vitro efficacy on humoral immune response by Mishell-Dutton assay (MD).
Procedure, shortened: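 Spleen lymphocytes from female OF1 mice (ca. 10 x 10^6) cultured 3 days with sheep erythrocytes (ca. 30 x 10^6) and test compound. Cells then plated on agar with fresh erythrocytes; plaques form by complement lysis. Read-out is the count of antibody-producing plaque-forming cells. Cyclosporin A run in parallel.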

[2] = species: Mus musculus; experiment: In vitro inhibition of interleukin-2 (IL-2) production induced by stimulating lymphocytes derived from mouse spleens with the […]; conditions: Spleen
Procedure, shortened: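 Compounds added with concanavalin A to the primary culture; supernatants collected at 48 h. IL-2 content measured by growth of IL-2-dependent CTLL cells, read as tritiated thymidine incorporation after 48 h. IC50 determined, with cyclosporin A run in parallel.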

[3] = species: Mus musculus; experiment: In vitro efficacy to suppress lymphocyte proliferation as measured by the incorporation of a labeled precursor ([3H]- thymidine) into DNA in Mixed Lymphocyte reaction (MLR).
Procedure, shortened: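 Cells from spleens of female CBA mice aged 8–10 weeks (ca. 5 x 10^5). Compounds made up at 20 mg/mL in 9:1 (v/v) ethanol/Tween 80, then diluted in saline before adding to medium. Four concentrations per compound across 1.8–1000 ng/mL, in triplicate cultures. IC50 is the calculated concentration giving 50% inhibition of proliferation. Cyclosporin A run in parallel as control.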

IC50 [1] [µg/mL]	IC50 [2] [µg/mL]	Compound	IC50 [3] [µg/mL]
0.41 (≈ 0.308 µM)	> 1	C/C=C/C[C@@H](C)[C@@H](O)[C@H]1C(=O)N[C@@H](CC)C(=O)N(C)CC(=O)N(C)[C@@H](CC(C)C)C(=O)N[C@@H](C(C)C)C(=O)N(C)[C@@H](CC(C)C)C(=O)N[C@@H](C)C(=O)N[C@H](COCC(=O)OC(C)(C)C)C(=O)N(C)[C@@H](CC(C)C)C(=O)N(C)[C@@H](CC(C)C)C(=O)N(C)[C@@H](C(C)C)C(=O)N1C	0.24 (≈ 0.18 µM)
0.035 (≈ 0.0268 µM)	0.075 (≈ 0.0574 µM)	C/C=C/C[C@@H](C)[C@@H](O)[C@H]1C(=O)N[C@@H](CC)C(=O)N(C)CC(=O)N(C)[C@@H](CC(C)C)C(=O)N[C@@H](C(C)C)C(=O)N(C)[C@@H](CC(C)C)C(=O)N[C@@H](C)C(=O)N[C@H](COCCOCCO)C(=O)N(C)[C@@H](CC(C)C)C(=O)N(C)[C@@H](CC(C)C)C(=O)N(C)[C@@H](C(C)C)C(=O)N1C	0.17 (≈ 0.13 µM)
0.026 (≈ 0.0213 µM)	< 0.008	C/C=C/C[C@@H](C)[C@@H](O)[C@H]1C(=O)N[C@@H](CC)C(=O)N(C)CC(=O)N(C)[C@@H](CC(C)C)C(=O)N[C@@H](C(C)C)C(=O)N(C)[C@@H](CC(C)C)C(=O)N[C@@H](C)C(=O)N[C@H](CO)C(=O)N(C)[C@@H](CC(C)C)C(=O)N(C)[C@@H](CC(C)C)C(=O)N(C)[C@@H](C(C)C)C(=O)N1C	< 0.008
0.024 (≈ 0.0186 µM)	0.017 (≈ 0.0132 µM)	C/C=C/C[C@@H](C)[C@@H](O)[C@H]1C(=O)N[C@@H](CC)C(=O)N(C)CC(=O)N(C)[C@@H](CC(C)C)C(=O)N[C@@H](C(C)C)C(=O)N(C)[C@@H](CC(C)C)C(=O)N[C@@H](C)C(=O)N[C@H](COCC(C)CO)C(=O)N(C)[C@@H](CC(C)C)C(=O)N(C)[C@@H](CC(C)C)C(=O)N(C)[C@@H](C(C)C)C(=O)N1C (stereo not given in full)	0.013 (≈ 0.0101 µM)
0.018 (≈ 0.0143 µM)	0.006 (≈ 0.00475 µM)	C/C=C/C[C@@H](C)[C@@H](O)[C@H]1C(=O)N[C@@H](CC)C(=O)N(C)CC(=O)N(C)[C@@H](CC(C)C)C(=O)N[C@@H](C(C)C)C(=O)N(C)[C@@H](CC(C)C)C(=O)N[C@@H](C)C(=O)N[C@H](COCCO)C(=O)N(C)[C@@H](CC(C)C)C(=O)N(C)[C@@H](CC(C)C)C(=O)N(C)[C@@H](C(C)C)C(=O)N1C [OXECLOSPORIN]	< 0.008
